Screening data deposited in PubChem BioAssay by several laboratories.
PPC-1+TRAIL kill = compounds killing PPC-1 cancer cells with TRAIL present (potentiator screen, no TRAIL-free arm). 0.41% of 220,000 active. PPC-1 cells + TRAIL, ATPLite viability luminescence. AID 1443. cell killing (% activity), % at 4 µM or 5 µM;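 active = cell killing above 50% in the first pass at 4 µM, then a duplicate retest at 5 µM averaging 50% or more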;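 also: plate controls were cells with TRAIL plus DMSO for no effect and medium-only wells lacking cells for full effect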
HSP90 refold inh = inhibitors of HSP90 luciferase refolding in rabbit reticulocyte lysate; luciferase refolding luminescence, 3 h; 0.91% of 290,000 active; AID 1789; inhibition, % at 5.6 µM;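 active = inhibition above the screen-wide mean plus 3 SD, computed separately per campaign, cut at about 16% in these data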;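 also: 0% = DMSO wells and 100% = 60 µM geldanamycin wells; inhibitors lower the luminescence because luciferase stays unfolded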
FLuc inh counter = counter-screen for luciferase assay inhibitors: firefly luciferase inhibition. P08659. ATPLite firefly luciferase biochemical luminescence, 10 min. inhibition, % at 10 µM. 1.5% of 200,000 active. AID 1006;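 active = inhibition above about 50% when tested at 10 µM, limit read from the data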
Target sequence (P08659 whole entry, looked up): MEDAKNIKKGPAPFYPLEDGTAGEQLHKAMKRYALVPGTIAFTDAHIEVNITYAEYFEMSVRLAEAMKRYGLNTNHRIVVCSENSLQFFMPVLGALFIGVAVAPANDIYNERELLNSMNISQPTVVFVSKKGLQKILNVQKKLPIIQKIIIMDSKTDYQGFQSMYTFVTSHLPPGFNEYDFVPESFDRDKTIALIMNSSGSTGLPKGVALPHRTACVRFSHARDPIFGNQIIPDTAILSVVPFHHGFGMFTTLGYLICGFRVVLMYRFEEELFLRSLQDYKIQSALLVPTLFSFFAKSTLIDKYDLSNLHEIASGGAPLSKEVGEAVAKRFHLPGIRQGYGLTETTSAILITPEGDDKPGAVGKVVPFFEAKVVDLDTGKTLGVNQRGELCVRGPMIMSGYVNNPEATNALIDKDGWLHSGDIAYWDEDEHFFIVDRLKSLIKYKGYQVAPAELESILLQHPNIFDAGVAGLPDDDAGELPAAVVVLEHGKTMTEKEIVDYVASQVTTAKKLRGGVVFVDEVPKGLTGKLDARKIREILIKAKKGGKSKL
C8 TRAIL sens = sensitizes caspase-8 expressing cells to TRAIL; AID 624354; 1% of 360,000 active; inhibition (viability loss, TRAIL sensitization), % at 10 µM; NB7+C8 cells + TRAIL, ATPlite viability luminescence;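 active = compounds causing at least 50% loss of cell viability in the single-dose screen, relative to plate controls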
STAT3 inh-1 = STAT3 signaling inhibition; AID 862; U3A cells, IL-6 STAT3-luciferase reporter, luminescence; host cell line lacks STAT1; 0.89% of 190,000 active; inhibition, % at 5.5 µM;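 active = inhibition above the mean inhibition across all screened compounds plus 3 SD, cut at about 44% in these data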;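 also: 0% = DMSO only wells and 100% = 100 µM nifuroxazide control wells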
FLuc act counter = affects firefly luciferase, flagging false hits in luciferase stimulation screens; AID 1027; 200,000 tested, under 10 active; P08659; activation factor at 10 µM; ATPlite luciferase biochemical, luminescence, 10 min; 0 = ATP-free wells, 1 = DMSO control;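 active = luciferase activation factor, scaled between plate controls, of at least 2 with compound at 10 µM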
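System: luciferase plus luciferin reagent, cell-free; medium: PBS as buffer for the ATP substrate; dosing: test compounds dosed from 2 mM stocks in 100% DMSO; timing: 10 min post-reagent at room temperature; measured by: luminescence measurement of luciferase light output; evaluation: luciferase activation, seen as luminescence increase over controls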
STAT3 inh-2 = STAT3 inhibition, confirmation assay; shares compounds with STAT3 inh-1; U3A cells, IL-6 STAT3 luciferase reporter, luminescence; cell line lacks STAT1; inhibition, % at 5.7 µM; 45% of 1,200 active; AID 1265;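 active = inhibition above the hit cutoff computed for the primary STAT3 screen, cut at about 44% in these data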;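 also: 0% = IL-6 plus DMSO and 100% = IL-6 plus nifuroxazide control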
NFkB inh 2 = counter-screen for STAT3 inhibitors: NF-kappaB inhibition; AID 1308; HEK293T NF-kB luciferase reporter, TNF-alpha induced; inhibition, % at 5.7 µM; shares compounds with STAT3 inh-1; 36% of 1,200 active;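 active = inhibition above the mean of solvent-only control wells plus 3 SD, cutoff set per campaign, cut at about 13% in these data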;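 also: 0% = TNF-alpha with DMSO and 100% = TNF-alpha with MG high control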
STAT1 inh STAT3c = STAT1 inhibition in STAT3 inhibitor counter-screen; shares compounds with STAT3 inh-1; NIH 3T3 STAT1-luciferase reporter, IFN-gamma induced, luminescence; inhibition, % at 5.7 µM; 27% of 1,200 active; AID 1317;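 active = inhibition above the mean plus 3 SD of solvent-only control wells, limit set per screening run, cut at about 16% in these data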;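 also: 0% = DMSO with IFN-gamma and 100% = nifuroxazide control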
Starred values were filed as active, the others as inactive; . = no result shown. Compounds with a hit are over-represented: about 2.2% of the library has one in this group of screens.

SMILES	PPC-1+TRAIL kill	HSP90 refold inh	FLuc inh counter	C8 TRAIL sens	STAT3 inh-1	FLuc act counter	STAT3 inh-2	NFkB inh 2	STAT1 inh STAT3c
CCC1(C)NC(=O)N(CC(=O)N2N=C(c3ccccc3)CC2c2ccc(OC)cc2)C1=O (stereo unspecified)	-3	-3	-8	10	-4	1.1	.	.	.
O=C(Nc1nc(-c2cc3ccccc3o2)cs1)c1ccc(S(=O)(=O)N2CCCC2)cc1	11	1	-6	38	58*	1.1	77*	25*	20*
O=[N+]([O-])c1ccc(NN=Cc2cccc3ccccc23)nc1	.	.	.	-2	.	.	.	.	.
O=C(COC(=O)CCS(=O)(=O)c1ccccc1)NC(=O)c1ccc(OC(F)F)cc1	.	.	.	-5	.	.	.	.	.
CC(NC(=O)c1cn(C(C)c2ccccc2F)nn1)c1ccncc1 (stereo unspecified)	16	-1	-2	0	-1	1	.	.	.
O=C(CCSCc1ccccc1F)NCCc1ccccc1	6	0	-4	0	6	1	.	.	.
O=S(=O)(c1ccccc1)N1CCC(O)(CSc2ccc(Cl)cc2)CC1	-4	-1	-2	24	76*	1	47*	17*	4
CC(=O)c1cccc(NC(=O)CSc2nnc(-c3ccncc3)o2)c1	.	.	.	14	.	.	.	.	.
Cc1ccc(-n2nc3c(=O)n(CCCC(=O)NCc4ccc(C)o4)nc(C)c3c2C)cc1	.	-5	.	-5	.	.	.	.	.
COc1ccc2cc3cc(C(=O)Nc4cc(OC)c(OC)c(OC)c4)oc3nc2c1	23	-2	0	21	46*	1	33	8	-17
Nc1nc(CSc2nc3ccccc3s2)nc(N2CCOCC2)n1	13	0	-6	0	11	1.1	.	.	.
CC(=O)N1CCc2c(sc(NC(=O)c3ccc([N+](=O)[O-])o3)c2C#N)C1	40	-1	21	20	58*	0.8	27	-19	22*
COc1ccc(NS(=O)(=O)c2ccc(NC(=O)c3ccc(N(C)S(C)(=O)=O)cc3)cc2)c(OC)c1	21	-1	-7	13	73*	1.1	84*	26*	24*
O=C(Nc1nc(-c2ccc(Cl)s2)cs1)c1ccncc1	6	-1	-5	11	66*	1.1	56*	12	10
Cc1onc(-c2ccccc2Cl)c1C(=O)NCc1cccnc1	31	1	-7	-5	3	1.1	.	.	.
C[C@H](CO)N1C[C@H](C)[C@@H](CN(C)C(=O)Nc2ccc(C(F)(F)F)cc2)Oc2c(NS(=O)(=O)c3cn(C)cn3)cccc2C1=O	.	.	.	-10	.	.	.	.	.
CCC(=O)c1ccc(OCC(O)Cn2c(C)nc3ccccc32)cc1 (stereo unspecified)	10	1	-4	7	64*	1	53*	14*	20*
Cc1ccc(C(=O)Nc2nnc(SCC(=O)N3CCCc4ccccc43)s2)cc1	95*	2	98*	97*	62*	0	71*	56*	49*
c1ccc(Nc2nc(-c3ccccn3)cs2)cc1	18	13	24	30	-10	0.8	.	.	.
Cc1cccc2cc3c(N)c(C#N)sc3nc12	10	0	-7	3	50*	1.1	29	-7	-27
COc1ccc(-c2nnc(-c3cc4ccccc4oc3=O)o2)cc1	16	-3	5	-4	10	0.9	.	.	.
N#Cc1c(NC(=O)c2ccccc2)sc2c1CCCCC2	36	7	55*	53*	52*	0.4	5	-25	-147
CCOC(=O)C1CCCCN1C(=O)CCc1c(C)nc2cc(-c3ccccc3)nn2c1C (stereo unspecified)	16	3	-1	18	49*	1	28	5	-14
C/C(N)=C(/C#N)C(=O)CSc1nnc(-c2ccc3c(c2)OCO3)o1	27	4	21	5	48*	0.8	18	-9	-97
CCc1c(C)c2ccc(OCC(=O)OC(C)C)c(C)c2oc1=O	-2	3	2	17	56*	1	48*	2	7
SMILES	PPC-1+TRAIL kill	HSP90 refold inh	FLuc inh counter	C8 TRAIL sens	STAT3 inh-1	FLuc act counter	STAT3 inh-2	NFkB inh 2	STAT1 inh STAT3c
C[C@@H](C(=O)NNC(=O)c1ccc(Cl)cc1)N1C(=O)C2CC=CCC2C1=O (stereo partly specified)	.	.	.	4	.	.	.	.	.
O=C(C(Cl)Cl)N1c2ccccc2OCC1c1ccccc1 (stereo unspecified)	23	2	-2	22	50*	1	33	9	-2
OC(CNCCC1C=Nc2ccccc21)Cn1c2ccc(Cl)cc2c2cc(Cl)ccc21 (stereo unspecified)	40	-1	-4	13	-10	1	.	.	.
CNc1nc2cc([N+](=O)[O-])c([N+](=O)[O-])cc2nc1NC	16	1	-2	32	72*	1	65*	28*	20*
Cc1ccc(C)c(N(CC(=O)NC(C)(C)C)C(=O)CCC(=O)Nc2nccs2)c1	.	0	.	-16	.	.	.	.	.
O=C(CN1CCC(c2nc3ccccc3s2)CC1)NCc1cccs1	12	6	9	16	46*	0.9	28	-1	-1
O=C(CSCCO)Nc1ccc(C23CC4CC(CC(C4)C2)C3)cc1	16	-3	14	-7	44*	0.9	33	22*	-29
Fc1ccccc1N=C1NN=C(c2ccccc2)CS1	6	8	30	29	-7	0.7	.	.	.
O=[N+]([O-])c1ccc2nc(-c3ccc(Cl)cc3)[nH]c2c1	17	-2	27	4	-14	0.7	.	.	.
COc1ccc(OCc2nc(N)nc(Nc3ccccc3OC)n2)cc1	15	-1	3	28	2	1	.	.	.
O=C(COC(=O)c1n[nH]c2ccccc12)Nc1ccc(S(=O)(=O)N2CCCC2)cc1	10	0	-6	6	71*	1.1	51*	6	9
Cc1nc(NC(=O)/C=C/c2ccco2)sc1C	7	-1	34	46	45*	0.7	36	-21	-64
COc1cccc(N2CCN(S(=O)(=O)c3ccc4c(c3)NC(=O)C(C)C(=O)N4)CC2)c1 (stereo unspecified)	.	6	.	7	.	.	.	.	.
Cc1ccnc(SCC(=O)Nc2sc3c(c2C#N)CCCC3)n1	8	0	-3	5	72*	1	57*	15*	17*
O=c1oc2ccccc2cc1-c1nc2c(s1)CCCC2	24	12	67*	63*	74*	0.3	48*	31*	-39
